Assay results published in ChEMBL document CHEMBL1806360, “Synthesis and biological evaluation of conformationally flexible as well as restricted dimers of monastrol and related dihydropyrimidones” (Eur J Med Chem, 2011).
≈ marks a conversion by molar mass, not a printed value. Calls of active or inactive are those of the source. The rule behind the calls is not given here.

Tests used:
[1] = tested on: COLO 205; experiment: Cytotoxicity against human COLO205 cells after 48 hrs by MTT assay; assay type: functional, cell-based; details: COLO 205, 48 h
How it was run: (§1)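 MTT assay. Medium with 10% FBS and 2 mM L-glutamine was DMEM for A431 and Colo-205, RPMI for A549, and MEM for MCF-7. Cultures were preincubated 24 h at 37 °C, 5% CO2. 1 × 10⁴ cells (trypan blue count) were exposed to 200, 100, 50, 25 and 10 concentration levels for 48 h at 37 °C. MTT was added for 4 h, formazan dissolved in DMSO, and A570 read. IC50 was curve-fitted from viability versus untreated cells, three experiments.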

[2] = tested on: Bacillus subtilis; experiment: Antibacterial activity against Bacillus subtilis assessed as zone of inhibition at 50 ug/ml by agar plate method; assay type: functional, organism-based
How it was run: (§2)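 Well diffusion on Mueller-Hinton agar. Inoculum from 3–5 colonies was grown in nutrient broth and adjusted to 0.5 McFarland (about 1 × 10⁸ CFU/mL), then swabbed over the plate. Compounds were dissolved in DMSO and added to duplicate 6 mm wells. Plates were incubated 18 h at 37 °C, and inhibition zone diameter was read to the nearest mm. Ciprofloxacin was the positive control and DMSO the negative control.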

[3] = tested on: Pseudomonas aeruginosa; experiment: Antibacterial activity against Pseudomonas aeruginosa assessed as zone of inhibition at 100 ug/ml by agar plate method; assay type: functional; details: read-out: IZ; how it was run: as §2
[4] = tested on: Staphylococcus aureus; experiment: Antibacterial activity against Staphylococcus aureus assessed as zone of inhibition at 100 ug/ml by agar plate method; assay type: functional; details: read-out: IZ; how it was run: as §2
[5] = tested on: HT-29; experiment: Cytotoxicity against human HT-29 cells after 48 hrs by MTT assay; assay type: functional, cell-based; details: HT-29, 48 h
[6] = tested on: Klebsiella pneumoniae; experiment: Antibacterial activity against Klebsiella pneumoniae assessed as zone of inhibition at 50 ug/ml by agar plate method; assay type: functional, organism-based; how it was run: as §2
[7] = tested on: Escherichia coli; experiment: Antibacterial activity against Escherichia coli assessed as zone of inhibition at 50 ug/ml by agar plate method; assay type: functional, organism-based; how it was run: as §2
[8] = tested on: A549; experiment: Cytotoxicity against human A549 cells after 48 hrs by MTT assay; assay type: functional, cell-based; details: A549, 48 h; how it was run: as §1
[9] = tested on: A-431; experiment: Cytotoxicity against human A431 cells after 48 hrs by MTT assay; assay type: functional, cell-based; details: A-431, 48 h; how it was run: as §1
[10] = tested on: Escherichia coli; experiment: Antibacterial activity against Escherichia coli assessed as zone of inhibition at 100 ug/ml by agar plate method; assay type: functional; details: read-out: IZ; how it was run: as §2
[11] = tested on: MCF7; experiment: Cytotoxicity against human MCF7 cells after 48 hrs by MTT assay; assay type: functional, cell-based; details: MCF7, 48 h; how it was run: as §1
[12] = tested on: Bacillus subtilis; experiment: Antibacterial activity against Bacillus subtilis assessed as zone of inhibition at 100 ug/ml by agar plate method; assay type: functional; details: read-out: IZ; how it was run: as §2
[13] = tested on: Staphylococcus epidermidis; experiment: Antibacterial activity against Staphylococcus epidermidis assessed as zone of inhibition at 50 ug/ml by agar plate method; assay type: functional, organism-based; how it was run: as §2
[14] = tested on: Staphylococcus epidermidis; experiment: Antibacterial activity against Staphylococcus epidermidis assessed as zone of inhibition at 100 ug/ml by agar plate method; assay type: functional; details: read-out: IZ; how it was run: as §2
[15] = tested on: Nucleic Acid; experiment: Binding affinity to calf thymus DNA assessed as change in melting temperature at compound to DNA ratio of 1:5 after 18 hrs at pH 7; assay type: nucleic-acid assay; details: Bos taurus
How it was run: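 Thermal melting of calf thymus DNA in 10 mM sodium phosphate with 1 mM Na2EDTA, pH 7.00. Compound was added from DMSO stock at a fixed 1:5 compound:DNA molar ratio. The mix was incubated 18 h at 37 °C, then A260 was monitored while heating at 1 °C/min over 40–90 °C. ΔTm is relative to DNA alone.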

[16] = tested on: Klebsiella pneumoniae; experiment: Antibacterial activity against Klebsiella pneumoniae assessed as zone of inhibition at 100 ug/ml by agar plate method; assay type: functional; details: read-out: IZ; how it was run: as §2
[17] = tested on: MCF7; experiment: Ratio IC50 for monastrol to compound for human MCF7 cells; assay type: functional
[18] = target: T1, Kinesin-like protein KIF11 (Homo sapiens, UniProt P52732); experiment: Inhibition of HsEg5
T1 sequence (P52732 whole entry): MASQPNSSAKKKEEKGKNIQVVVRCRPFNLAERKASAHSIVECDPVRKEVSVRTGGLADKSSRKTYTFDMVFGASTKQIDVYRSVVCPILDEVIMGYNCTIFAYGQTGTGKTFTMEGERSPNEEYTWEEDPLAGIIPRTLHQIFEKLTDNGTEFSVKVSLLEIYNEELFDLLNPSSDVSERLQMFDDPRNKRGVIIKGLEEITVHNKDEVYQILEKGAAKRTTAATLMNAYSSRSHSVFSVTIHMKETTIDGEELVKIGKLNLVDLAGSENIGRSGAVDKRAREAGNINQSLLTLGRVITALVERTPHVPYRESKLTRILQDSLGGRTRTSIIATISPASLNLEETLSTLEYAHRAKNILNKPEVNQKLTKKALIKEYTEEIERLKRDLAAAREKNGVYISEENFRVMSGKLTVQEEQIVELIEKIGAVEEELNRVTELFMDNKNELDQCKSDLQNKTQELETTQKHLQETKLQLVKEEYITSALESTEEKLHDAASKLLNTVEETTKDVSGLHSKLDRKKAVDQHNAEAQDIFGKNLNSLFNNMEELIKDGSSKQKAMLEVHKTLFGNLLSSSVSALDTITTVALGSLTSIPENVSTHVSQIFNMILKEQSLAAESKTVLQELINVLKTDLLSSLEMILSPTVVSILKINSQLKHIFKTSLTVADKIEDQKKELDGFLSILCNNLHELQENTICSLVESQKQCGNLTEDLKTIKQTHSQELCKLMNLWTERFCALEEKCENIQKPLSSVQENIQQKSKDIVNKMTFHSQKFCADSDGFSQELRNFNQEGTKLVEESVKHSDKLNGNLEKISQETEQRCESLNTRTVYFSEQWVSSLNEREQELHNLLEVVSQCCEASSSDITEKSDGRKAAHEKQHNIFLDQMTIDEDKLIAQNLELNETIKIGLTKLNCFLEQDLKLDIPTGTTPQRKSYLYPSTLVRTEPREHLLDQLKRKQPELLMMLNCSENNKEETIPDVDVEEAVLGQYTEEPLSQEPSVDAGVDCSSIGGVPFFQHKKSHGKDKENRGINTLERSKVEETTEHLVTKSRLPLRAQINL

[19] = tested on: Staphylococcus aureus; experiment: Antibacterial activity against Staphylococcus aureus assessed as zone of inhibition at 50 ug/ml by agar plate method; assay type: functional; details: read-out: IZ; how it was run: as §2
[20] = tested on: Pseudomonas aeruginosa; experiment: Antibacterial activity against Pseudomonas aeruginosa assessed as zone of inhibition at 50 ug/ml by agar plate method; assay type: functional; details: read-out: IZ; how it was run: as §2

| Structure (SMILES) | IC50 [1] | Activity [2] | zone of inhibition at 100 µg/mL [3] | zone of inhibition at 100 µg/mL [4] | IC50 [5] | Activity [6] | Activity [7] | IC50 [8] | IC50 [9] | zone of inhibition at 100 µg/mL [10] | IC50 [11] | zone of inhibition at 100 µg/mL [12] | Activity [13] | zone of inhibition at 100 µg/mL [14] | ΔTm [15] | zone of inhibition at 100 µg/mL [16] | Ratio IC50 [17] | IC50 [18] | zone of inhibition at 50 µg/mL [19] | zone of inhibition at 50 µg/mL [20] |
| --- | --- | --- | --- | --- | --- | --- | --- | --- | --- | --- | --- | --- | --- | --- | --- | --- | --- | --- | --- | --- |
| CCOC(=O)C1=C(C)NC(=S)NC1c1ccc(OC/C=C\COc2ccc(C3NC(=S)NC(C)=C3C(=O)OCC)cc2OC)c(OC)c1 (configuration not stated) | 120 µg/mL (≈ 172 µM) | inactive | 15 mm | 12 mm | > 200 µg/mL | inactive | inactive | > 200 µg/mL | 170 µg/mL (≈ 244 µM) | 12 mm | 84 µg/mL (≈ 121 µM) | 13 mm | inactive | 18 mm | – | – | – | – | – | – |
| CCOC(=O)C1=C(C)NC(=S)NC1c1cccc(OC/C=C/COc2cccc(C3NC(=S)NC(C)=C3C(=O)OCC)c2)c1 (configuration not stated) | > 200 µg/mL | inactive | 15 mm | 8 mm | > 200 µg/mL | inactive | inactive | > 200 µg/mL | 185 µg/mL (≈ 291 µM) | 10 mm | 175 µg/mL (≈ 275 µM) | 12 mm | inactive | 18 mm | 2.5 °C | 8 mm | – | – | – | – |
| O=C(O)c1cn(C2CC2)c2cc(N3CCNCC3)c(F)cc2c1=O [CIPROFLOXACIN] | – | inactive | 38 mm | 25 mm | – | inactive | inactive | – | – | 35 mm | – | 33 mm | inactive | 35 mm | – | 12 mm | – | – | – | – |
| CCOC(=O)C1=C(C)NC(=S)NC1c1cccc(OCCCOc2cccc(C3NC(=S)NC(C)=C3C(=O)OCC)c2)c1 (configuration not stated) | 144 µg/mL (≈ 230 µM) | inactive | 12 mm | 10 mm | > 200 µg/mL | inactive | inactive | 120 µg/mL (≈ 192 µM) | 76 µg/mL (≈ 122 µM) | 20 mm | 16 µg/mL (≈ 25.6 µM) | 8 mm | inactive | 15 mm | 0.1 °C | 5 mm | 3 | – | – | – |
| CCOC(=O)C1=C(C)NC(=S)NC1c1cccc(OC/C=C\COc2cccc(C3NC(=S)NC(C)=C3C(=O)OCC)c2)c1 (configuration not stated) | 64 µg/mL (≈ 101 µM) | inactive | 18 mm | 15 mm | > 200 µg/mL | inactive | inactive | 154 µg/mL (≈ 242 µM) | 190 µg/mL (≈ 298 µM) | 8 mm | 49 µg/mL (≈ 76.9 µM) | 10 mm | inactive | 12 mm | – | 8 mm | – | – | – | – |
| CCOC(=O)C1=C(C)NC(=S)NC1c1ccc(OCCCOc2ccc(C3NC(=S)NC(C)=C3C(=O)OCC)cc2OC)c(OC)c1 (configuration not stated) | 49 µg/mL (≈ 71.5 µM) | – | – | – | > 200 µg/mL | – | – | 116 µg/mL (≈ 169 µM) | 66 µg/mL (≈ 96.4 µM) | – | 22 µg/mL (≈ 32.1 µM) | – | – | – | – | – | 2 | – | – | – |
| CCOC(=O)C1=C(C)NC(=S)NC1c1cccc(O)c1 (configuration not stated) [MONASTROL] | 164 µg/mL (≈ 561 µM) | – | – | – | – | – | – | 118 µg/mL (≈ 404 µM) | 53 µg/mL (≈ 181 µM) | – | 45 µg/mL (≈ 154 µM) | – | – | – | 0 °C | – | – | 14 µM | – | – |
| COC(=O)[C@@H]1CCCN1C(=O)C1=C(C)NC(=S)NC1c1cccc(OC/C=C\COc2cccc(C3NC(=S)NC(C)=C3C(=O)N3CCC[C@H]3C(=O)OC)c2)c1 (some centres not stated) | 180 µg/mL (≈ 224 µM) | inactive | 12 mm | 15 mm | > 200 µg/mL | inactive | inactive | > 200 µg/mL | 183 µg/mL (≈ 228 µM) | 12 mm | 156 µg/mL (≈ 194 µM) | 12 mm | inactive | 17 mm | 3.1 °C | 3 mm | – | – | – | – |
| CCOC(=O)C1=C(C)NC(=S)NC1c1ccc(OCCCCCOc2ccc(C3NC(=S)NC(C)=C3C(=O)OCC)cc2OC)c(OC)c1 (configuration not stated) | 113 µg/mL (≈ 159 µM) | inactive | 20 mm | 19 mm | > 200 µg/mL | inactive | inactive | > 200 µg/mL | 124 µg/mL (≈ 174 µM) | 10 mm | 180 µg/mL (≈ 252 µM) | 8 mm | inactive | 10 mm | – | 10 mm | – | – | 10 mm | 12 mm |
| CCOC(=O)C1=C(C)NC(=S)NC1c1ccc(OCCCCOc2ccc(C3NC(=S)NC(C)=C3C(=O)OCC)cc2OC)c(OC)c1 (configuration not stated) | > 200 µg/mL | inactive | 13 mm | 9 mm | > 200 µg/mL | inactive | inactive | > 200 µg/mL | 185 µg/mL (≈ 265 µM) | 10 mm | 178 µg/mL (≈ 255 µM) | 15 mm | inactive | 12 mm | – | 5 mm | – | – | – | – |
